Converted amounts (≈) assume the structure as drawn.
What was measured:
[1] = Solubility in aqueous solution; type: physicochemical; conditions: buffer
Staphylococcus aureus [2] = experiment: Antimicrobial activity against methicillin-resistant Staphylococcus aureus NRS100 by micro-dilution method; type: functional
Procedure, shortened: (§1)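 Broth microdilution MIC in cation-adjusted Mueller-Hinton II medium supplemented with 1% Tween-80 (CAMHB-T), needed to disperse the farnesol-type compounds. Compounds tested from 2 to 2048 μg/mL.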

Staphylococcus aureus [3] = experiment: Antimicrobial activity against methicillin-resistant Staphylococcus aureus NRS123 by micro-dilution method; type: functional; procedure, shortened: as §1
Staphylococcus aureus [4] = experiment: Antimicrobial activity against methicillin-resistant Staphylococcus aureus NRS70 by micro-dilution method; type: functional; procedure, shortened: as §1
Staphylococcus aureus [5] = experiment: Antimicrobial activity against methicillin-susceptible Staphylococcus aureus ATCC 29213 by micro-dilution method; type: functional; procedure, shortened: as §1
Staphylococcus aureus [6] = experiment: Potentiation of ampicillin-induced antimicrobial activity against methicillin-susceptible Staphylococcus aureus ATCC 29213 at 256 ug/ml (reference value: ampicillin alone MIC = 0.5 ug/ml); type: functional
Staphylococcus aureus [7] = experiment: Potentiation of ampicillin-induced antimicrobial activity against methicillin-susceptible Staphylococcus aureus ATCC 29213 at 256 ug/ml relative to ampicillin alone; type: functional
Staphylococcus aureus [8] = experiment: Potentiation of ampicillin-induced antimicrobial activity against methicillin-resistant Staphylococcus aureus NRS100 at 256 ug/ml (reference value: ampicillin alone MIC = 16 ug/ml); type: functional
Staphylococcus aureus [9] = experiment: Potentiation of ampicillin-induced antimicrobial activity against methicillin-resistant Staphylococcus aureus NRS100 at 256 ug/ml relative to ampicillin alone; type: functional
Staphylococcus aureus [10] = experiment: Potentiation of ampicillin-induced antimicrobial activity against methicillin-resistant Staphylococcus aureus NRS70 at 256 ug/ml (reference value: ampicillin alone MIC = 16 ug/ml); type: functional
Staphylococcus aureus [11] = experiment: Potentiation of ampicillin-induced antimicrobial activity against methicillin-resistant Staphylococcus aureus NRS70 at 256 ug/ml relative to ampicillin alone; type: functional
Staphylococcus aureus [12] = experiment: Potentiation of ampicillin-induced antimicrobial activity against methicillin-resistant Staphylococcus aureus NRS123 at 256 ug/ml (reference value: ampicillin alone MIC = 12 ug/ml); type: functional
Staphylococcus aureus [13] = experiment: Potentiation of ampicillin-induced antimicrobial activity against methicillin-resistant Staphylococcus aureus NRS123 at 256 ug/ml relative to ampicillin alone; type: functional
Staphylococcus aureus [14] = experiment: Potentiation of oxacillin-induced antimicrobial activity against methicillin-susceptible Staphylococcus aureus ATCC 29213 at 256 ug/ml (reference value: oxacillin alone MIC = 0.4 ug/ml); type: functional
Staphylococcus aureus [15] = experiment: Potentiation of oxacillin-induced antimicrobial activity against methicillin-susceptible Staphylococcus aureus ATCC 29213 at 256 ug/ml relative to oxacillin alone; type: functional
Staphylococcus aureus [16] = experiment: Potentiation of oxacillin-induced antimicrobial activity against methicillin-resistant Staphylococcus aureus NRS100 at 256 ug/ml (reference value: oxacillin alone MIC = >256 ug/ml); type: functional
Staphylococcus aureus [17] = experiment: Potentiation of oxacillin-induced antimicrobial activity against methicillin-resistant Staphylococcus aureus NRS100 at 256 ug/ml relative to oxacillin alone; type: functional
Staphylococcus aureus [18] = experiment: Potentiation of oxacillin-induced antimicrobial activity against methicillin-resistant Staphylococcus aureus NRS70 at 256 ug/ml (reference value: oxacillin alone MIC = 32 ug/ml); type: functional
Staphylococcus aureus [19] = experiment: Potentiation of oxacillin-induced antimicrobial activity against methicillin-resistant Staphylococcus aureus NRS70 at 256 ug/ml relative to oxacillin alone; type: functional
Staphylococcus aureus [20] = experiment: Potentiation of oxacillin-induced antimicrobial activity against methicillin-resistant Staphylococcus aureus NRS123 at 256 ug/ml (reference value: oxacillin alone MIC = 24 ug/ml); type: functional
Staphylococcus aureus [21] = experiment: Potentiation of oxacillin-induced antimicrobial activity against methicillin-resistant Staphylococcus aureus NRS123 at 256 ug/ml relative to oxacillin alone; type: functional
Staphylococcus aureus [22] = experiment: Potentiation of oxacillin-induced antimicrobial activity against methicillin-resistant Staphylococcus aureus NRS70 at 256 ug/ml by checkerboard assay; type: functional
Procedure, shortened: (§2)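 Checkerboard combination of oxacillin with the farnesol-type compound. Synergy scored by the fractional inhibitory concentration index (FICI).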

Staphylococcus aureus [23] = experiment: Potentiation of oxacillin-induced antimicrobial activity against methicillin-resistant Staphylococcus aureus NRS100 at 256 ug/ml by checkerboard assay; type: functional; procedure, shortened: as §2
Staphylococcus aureus [24] = experiment: Potentiation of ampicillin-induced antimicrobial activity against methicillin-resistant Staphylococcus aureus NRS100 relative to untreated ampicillin alone; type: functional
Staphylococcus aureus [25] = experiment: Potentiation of oxacillin-induced antimicrobial activity against methicillin-resistant Staphylococcus aureus NRS100 relative to untreated oxacillin alone; type: functional
Staphylococcus aureus [26] = experiment: Potentiation of ampicillin-induced antimicrobial activity against methicillin-resistant Staphylococcus aureus NRS70 relative to untreated ampicillin alone; type: functional
Staphylococcus aureus [27] = experiment: Potentiation of oxacillin-induced antimicrobial activity against methicillin-resistant Staphylococcus aureus NRS70 relative to untreated oxacillin alone; type: functional
Staphylococcus aureus [28] = experiment: Potentiation of ampicillin-induced antimicrobial activity against methicillin-susceptible Staphylococcus aureus ATCC 29213 at 1000 ug/ml (reference value: ampicillin alone MIC = 0.5 ug/ml); type: functional
Staphylococcus aureus [29] = experiment: Potentiation of ampicillin-induced antimicrobial activity against methicillin-susceptible Staphylococcus aureus ATCC 29213 at 1000 ug/ml relative to ampicillin alone; type: functional
Staphylococcus aureus [30] = experiment: Potentiation of ampicillin-induced antimicrobial activity against methicillin-resistant Staphylococcus aureus NRS100 at 1000 ug/ml (reference value: ampicillin alone MIC = 16 ug/ml); type: functional
Staphylococcus aureus [31] = experiment: Potentiation of ampicillin-induced antimicrobial activity against methicillin-resistant Staphylococcus aureus NRS100 at 1000 ug/ml relative to ampicillin alone; type: functional
Staphylococcus aureus [32] = experiment: Potentiation of ampicillin-induced antimicrobial activity against methicillin-resistant Staphylococcus aureus NRS70 at 1000 ug/ml (reference value: ampicillin alone MIC = 16 ug/ml); type: functional
Staphylococcus aureus [33] = experiment: Potentiation of ampicillin-induced antimicrobial activity against methicillin-resistant Staphylococcus aureus NRS70 at 1000 ug/ml relative to ampicillin alone; type: functional
Staphylococcus aureus [34] = experiment: Potentiation of ampicillin-induced antimicrobial activity against methicillin-resistant Staphylococcus aureus NRS123 at 1000 ug/ml (reference value: ampicillin alone MIC = 12 ug/ml); type: functional
Staphylococcus aureus [35] = experiment: Potentiation of ampicillin-induced antimicrobial activity against methicillin-resistant Staphylococcus aureus NRS123 at 1000 ug/ml relative to ampicillin alone; type: functional
Staphylococcus aureus [36] = experiment: Potentiation of oxacillin-induced antimicrobial activity against methicillin-susceptible Staphylococcus aureus ATCC 29213 at 1000 ug/ml (reference value: oxacillin alone MIC = 0.4 ug/ml); type: functional
Staphylococcus aureus [37] = experiment: Potentiation of oxacillin-induced antimicrobial activity against methicillin-susceptible Staphylococcus aureus ATCC 29213 at 1000 ug/ml relative to oxacillin alone; type: functional
Staphylococcus aureus [38] = experiment: Potentiation of oxacillin-induced antimicrobial activity against methicillin-resistant Staphylococcus aureus NRS100 at 1000 ug/ml (reference value: oxacillin alone MIC = >256 ug/ml); type: functional
Staphylococcus aureus [39] = experiment: Potentiation of oxacillin-induced antimicrobial activity against methicillin-resistant Staphylococcus aureus NRS100 at 1000 ug/ml relative to oxacillin alone; type: functional
Staphylococcus aureus [40] = experiment: Potentiation of oxacillin-induced antimicrobial activity against methicillin-resistant Staphylococcus aureus NRS70 at 1000 ug/ml (reference value: oxacillin alone MIC = 32 ug/ml); type: functional
Staphylococcus aureus [41] = experiment: Potentiation of oxacillin-induced antimicrobial activity against methicillin-resistant Staphylococcus aureus NRS70 at 1000 ug/ml relative to oxacillin alone; type: functional
Staphylococcus aureus [42] = experiment: Potentiation of oxacillin-induced antimicrobial activity against methicillin-resistant Staphylococcus aureus NRS123 at 1000 ug/ml (reference value: oxacillin alone MIC = 24 ug/ml); type: functional
Staphylococcus aureus [43] = experiment: Potentiation of oxacillin-induced antimicrobial activity against methicillin-resistant Staphylococcus aureus NRS123 at 1000 ug/ml relative to oxacillin alone; type: functional
Staphylococcus aureus [44] = experiment: Potentiation of oxacillin-induced antimicrobial activity against methicillin-resistant Staphylococcus aureus NRS70 at 1000 ug/ml by checkerboard assay; type: functional; procedure, shortened: as §2
Staphylococcus aureus [45] = experiment: Potentiation of oxacillin-induced antimicrobial activity against methicillin-resistant Staphylococcus aureus NRS100 at 1000 ug/ml by checkerboard assay; type: functional; procedure, shortened: as §2

CC(C)=CCC/C(C)=C/CC/C(C)=C/CNP(O)(O)=S
solubility [1]: Soluble | MIC (Staphylococcus aureus [2]): 512 µg/mL (≈ 1.61 mM) | MIC (Staphylococcus aureus [3]): 512 µg/mL (≈ 1.61 mM) | MIC (Staphylococcus aureus [4]): 512 µg/mL (≈ 1.61 mM) | MIC (Staphylococcus aureus [5]): 512 µg/mL (≈ 1.61 mM) | MIC (Staphylococcus aureus [6]): 0.5 µg/mL | fold change (FC) (Staphylococcus aureus [7]): 1 | MIC (Staphylococcus aureus [8]): 3 µg/mL | fold change (FC) (Staphylococcus aureus [9]): 5.3 | MIC (Staphylococcus aureus [10]): 6 µg/mL | fold change (FC) (Staphylococcus aureus [11]): 2.7 | MIC (Staphylococcus aureus [12]): 8 µg/mL | fold change (FC) (Staphylococcus aureus [13]): 1.5 | MIC (Staphylococcus aureus [14]): 0.4 µg/mL | fold change (FC) (Staphylococcus aureus [15]): 1 | MIC (Staphylococcus aureus [16]): 2 µg/mL | fold change (FC) (Staphylococcus aureus [17]): >128 | MIC (Staphylococcus aureus [18]): 1 µg/mL | fold change (FC) (Staphylococcus aureus [19]): 32 | MIC (Staphylococcus aureus [20]): 16 µg/mL | fold change (FC) (Staphylococcus aureus [21]): 1.5 | fractional inhibitory concentration index (FICI) (Staphylococcus aureus [22]): 0.53 - 1.13 | fractional inhibitory concentration index (FICI) (Staphylococcus aureus [23]): 0.53 - 1.13

CC(C)=CCC/C(C)=C/CC/C(C)=C/CO [FARNESOL]
MIC (Staphylococcus aureus [2]): 2050 µg/mL (≈ 9.21 mM) | MIC (Staphylococcus aureus [3]): 2050 µg/mL (≈ 9.21 mM) | MIC (Staphylococcus aureus [4]): 2050 µg/mL (≈ 9.21 mM) | MIC (Staphylococcus aureus [5]): 2050 µg/mL (≈ 9.21 mM) | fold change (FC) (Staphylococcus aureus [24]): 24 | fold change (FC) (Staphylococcus aureus [25]): >64 | fold change (FC) (Staphylococcus aureus [26]): 256 | fold change (FC) (Staphylococcus aureus [27]): 96 | MIC (Staphylococcus aureus [28]): 0.5 µg/mL | fold change (FC) (Staphylococcus aureus [29]): 1 | MIC (Staphylococcus aureus [30]): 4 µg/mL | fold change (FC) (Staphylococcus aureus [31]): 4 | MIC (Staphylococcus aureus [32]): 4 µg/mL | fold change (FC) (Staphylococcus aureus [33]): 4 | MIC (Staphylococcus aureus [34]): 3 µg/mL | fold change (FC) (Staphylococcus aureus [35]): 4 | MIC (Staphylococcus aureus [36]): 0.5 µg/mL | fold change (FC) (Staphylococcus aureus [37]): 0.8 | MIC (Staphylococcus aureus [38]): 8 µg/mL | fold change (FC) (Staphylococcus aureus [39]): >32 | MIC (Staphylococcus aureus [40]): 12 µg/mL | fold change (FC) (Staphylococcus aureus [41]): 2.7 | MIC (Staphylococcus aureus [42]): 2 µg/mL | fold change (FC) (Staphylococcus aureus [43]): 12 | fractional inhibitory concentration index (FICI) (Staphylococcus aureus [44]): 0.53 - 1.13 | fractional inhibitory concentration index (FICI) (Staphylococcus aureus [45]): 0.53 - 1.13

Reference: ChEMBL document CHEMBL4184251, “Potentiation of the activity of β-lactam antibiotics by farnesol and its derivatives” (Bioorg Med Chem Lett, 2018)
